# Screening results (PubChem)
# RGS4 act: potentiators or activators of RGS4 | 310,000 compounds, 0.92% hits | AID 463111 | B-score at 10 µM | HEK293 M3R/inducible RGS4, carbachol calcium flux Fluo4; active compounds read low;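 active = B-score of the integrated calcium signal more than 4 SD below the library mean, with starting fluorescence not abnormally high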;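 also: negative B-score means reduced calcium response which marks RGS4 activation or potentiation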
#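 Assay system: HEK293 FlpIn-TREx cells, stable M3R, doxycycline-inducible RGS4 / Probe or stimulus: carbachol, ECmax concentration / Times: overnight RGS4 induction, 30 min dye load 37 °C, 20 min compound RT / Signal: kinetic calcium fluorescence imaging with Fluo4-AM dye, 2 µM / Measure: Agonist-evoked peak-minus-minimum fluorescence over baseline, integrated ratio, B score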
# MrgX1 agonist: activates human MrgX1 receptor signaling. 310,000 compounds, 0.44% hits. B-score at 10 µM. AID 588627. MrgX1-HEK293 cells, Fluo-4 calcium fluorescence, agonist mode; active compounds read high;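 active = calcium response B-score plate-corrected fluorescence ratio at least 3 library SD, with starting fluorescence B-score inside 5 SD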
# Target sequence (Q96LB2 whole entry, looked up): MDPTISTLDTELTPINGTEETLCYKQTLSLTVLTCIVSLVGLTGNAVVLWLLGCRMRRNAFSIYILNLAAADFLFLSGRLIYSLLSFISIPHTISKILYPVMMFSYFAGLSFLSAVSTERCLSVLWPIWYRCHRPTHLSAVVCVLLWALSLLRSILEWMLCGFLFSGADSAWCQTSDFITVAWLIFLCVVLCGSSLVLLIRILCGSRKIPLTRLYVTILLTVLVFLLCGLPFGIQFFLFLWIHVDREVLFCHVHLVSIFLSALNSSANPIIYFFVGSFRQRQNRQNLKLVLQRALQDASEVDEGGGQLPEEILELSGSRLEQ
#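 Test system: HEK293 cells stably expressing human MrgX1 receptor; Input: fifteen thousand cells per well; Dosing: compound delivered in addition one of three; Schedule: overnight seeding, then 1 h dark dye loading; Technique: Fluo-4 NW calcium fluorescence; Measure: B-scored fluorescence response ratio; Controls: positive and negative controls per plate.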
# RGS4 inh: human RGS4 inhibition; P49798; HEK293 M3R/RGS4 inducible, Fluo-4 calcium flux; active compounds read high; triggered by carbachol at its EC20; B-score at 10 µM; 310,000 compounds, 0.45% hits; AID 463165;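 active = B-score, a plate-corrected calcium signal, over three deviations above library mean, with baseline fluorescence within five deviations of library mean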;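 also: RGS4 expression induced by doxycycline in cells with stable M3 receptor; B-score is computed from the integrated fluorescence ratio over baseline after carbachol; higher B-score means a larger calcium signal and so more RGS4 inhibition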
# Target sequence (P49798 whole entry, looked up): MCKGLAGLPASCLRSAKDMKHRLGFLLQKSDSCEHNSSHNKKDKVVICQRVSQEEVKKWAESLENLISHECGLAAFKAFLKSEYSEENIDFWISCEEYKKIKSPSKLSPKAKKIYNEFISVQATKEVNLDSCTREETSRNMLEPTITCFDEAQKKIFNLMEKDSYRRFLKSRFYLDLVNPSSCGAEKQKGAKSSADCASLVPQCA
# MrgX1 antag: blocks BAM8-22 activation of human MrgX1 receptor; Q96LB2; MRGX1-HEK293 calcium flux, Fluo-4, BAM8-22 antagonism; active compounds read low; B-score at 10 µM; 310,000 compounds, 1.3% hits;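 active = calcium-response B-score plate-corrected more than 3 library SD below zero, starting fluorescence within 5 deviations, no agonist response on first addition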;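 also: peak minus trough fluorescence over baseline after final BAM8-22 challenge near maximal dose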
# MrgX1 allo act: human MrgX1 positive allosteric modulation, primary screen; AID 588675; Q96LB2; MrgX1-HEK293, Fluo-4 calcium flux, FDSS; active compounds read high; B-score at 10 µM; 310,000 compounds, 0.63% hits;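 active = plate-corrected calcium response at least 3 library SD above typical, normal starting fluorescence, not activating the receptor alone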;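 also: compound read alongside a low EC10 to EC30 dose of BAM8-22 agonist; peak minus trough fluorescence over baseline measured at the second addition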
# MrgX1 antag conf: human MrgX1 receptor antagonism, re-confirmation screen. shares compounds with MrgX1 antag. MrgX1-HEK293, BAM8-22 calcium flux, Fluo-4; active compounds read low. remaining BAM8-22 calcium response % of control (active compounds read low), % at 10 µM. 2,300 compounds, 19% hits. AID 602420;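 active = remaining agonist calcium response no higher than 100% minus 3 SD of agonist-only control wells, with starting fluorescence near control levels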;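 also: agonist BAM8-22 given at a near maximal EC90 to ECmax level; peak minus minimum fluorescence divided by baseline after agonist addition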
# HEK293 Ca flux: counter-screen for MrgX1 antagonists: effect in parental HEK293 cells; shares compounds with MrgX1 antag; 4,000 compounds, 2% hits; Fluo-4 calcium fluorescence, FDSS; fluorescence ratio F(max-min)/F0 at 10 µM; AID 624111;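 active = duplicate-averaged calcium fluorescence ratio at least three times the standard deviation of buffer wells, a nonspecific response in parental cells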
# HEK293 Ca counter: activity in parental HEK293 cells without MrgX1 | AID 624114 | 4,000 compounds, 0.4% hits | fluorescence ratio F(max-min)/F0 at 10 µM | shares compounds with MrgX1 antag | parental HEK293 calcium flux, Fluo-4 fluorescence ratio; active compounds read high;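 active = calcium fluorescence ratio, averaged over duplicates, at least 3 SD of the buffer-well ratio, meaning a nonspecific response in receptor-free cells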;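 also: untransfected parental HEK293 lacking MrgX1 used as counterscreen for MrgX1 allosteric activators; fluorescence change taken during the second addition on a kinetic imager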
# HEK293 Ca cntr2: activity in parental HEK293 cells lacking MrgX1 receptor; shares compounds with MrgX1 antag; Fluo-4 calcium fluorescence (FDSS); active compounds read high; fluorescence ratio F(max-min)/F0 at 10 µM; 4,000 compounds, 8.7% hits;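 active = calcium fluorescence ratio at least three times the spread of buffer wells, meaning a non-specific response in parental cells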
# The depositor's hits bear a star; i = inactive; · = no result shown. Shown are actives, neighbours in structure and some others; about 3.5% of the full set was active somewhere.
SMILES,RGS4 act,MrgX1 agonist,RGS4 inh,MrgX1 antag,MrgX1 allo act,MrgX1 antag conf,HEK293 Ca flux,HEK293 Ca counter,HEK293 Ca cntr2
Cc1ccc(CN2CCN(C(=O)c3ccncc3)CC2)cc1,i,i,i,-4.7*,i,i,i,i,i
O=C(COc1ccccc1)NCC(=O)N/N=C/c1ccc(Br)cc1,i,i,i,i,i,·,·,·,·
CC(=O)c1sc(NC(=O)CSC(C)C(=O)Nc2cc(C)on2)nc1-c1ccccc1 (stereo unspecified),i,i,i,i,i,·,·,·,·
O=C(NCc1ccco1)C1CCN(S(=O)(=O)c2cccc([N+](=O)[O-])c2)CC1,i,i,i,i,i,·,·,·,·
CN(C)/C=C/C(=O)c1ccc(F)cc1F,i,i,i,i,i,·,·,·,·
CCOc1ccc(C(=O)CCC(=O)Nc2ccc(C)cn2)cc1,i,i,i,-5.7*,i,81%*,i,i,i
CCNC(C(=O)c1c[nH]c2c(CC)cccc12)c1ccccc1 (stereo unspecified),i,i,i,i,i,·,·,·,·
O=S(=O)(Nc1nc2ccccc2nc1Nc1ccc2c(c1)OCCO2)c1cccs1,i,i,i,i,i,·,·,·,·
COc1ccc(N=Cc2cc3c(cc2O)OC(N)=C(C#N)C3c2ccccc2)cc1 (stereo unspecified),i,i,i,-5.9*,i,i,i,i,i
COc1cc(NC(=O)c2nccnc2C(=O)O)cc(OC)c1,i,i,i,-6*,i,i,i,i,i
Cc1ccc(C(C)C)c(OCC(=O)N2CCOCC2)c1,i,i,i,-6*,i,i,i,i,i
CCCC1C(C#N)=C(N)Oc2n[nH]c(C(C)(C)C)c21 (stereo unspecified),i,i,i,-5.1*,i,i,i,i,i
O=C(Nc1cc(S(=O)(=O)N2CCOCC2)ccc1N1CCOCC1)c1cnccn1,i,i,i,-4.8*,i,i,i,i,i
CSc1ccc(NC(=O)N2CC=C(n3c(=O)[nH]c4ccccc43)CC2)cc1,i,i,i,-4.7*,i,i,i,i,i
CCc1ccc(N2CC(C(=O)N/N=C/c3ccccc3OC)CC2=O)cc1 (stereo unspecified),i,i,i,i,i,·,·,·,·
Nc1ccc(C(=O)O)c(O)c1,i,i,i,i,i,·,·,·,·
COc1ccc(-n2nc(C(=O)NCC(=O)NCc3ccc(F)cc3)c3ccccc3c2=O)cc1OC,i,i,i,i,i,·,·,·,·
COc1cccc(OCCCOc2ccccc2C(C)C)c1,i,i,i,-6.9*,i,i,i,i,i
Cc1ccc(Cc2c(C)nc3nc(SCC(=O)NCCCN4CCCCC4)nn3c2C)cc1,i,i,i,i,i,·,·,·,·
CCSc1nc2cc(OC)c(OC)cc2c(=O)n1CC,i,i,i,-4.8*,i,i,i,i,i
CCN(CC)C1CCN(C(=O)c2cc(COc3ccccc3SC)on2)C1 (stereo unspecified),i,i,i,i,i,·,·,·,·
COc1cc2c(cc1OC)C(C)N(C(=O)c1cc(C)on1)CC2 (stereo unspecified),i,i,i,-6.3*,i,85%*,i,i,i
N#C/C(=C\c1c[nH]c2ccc(Br)cc12)c1ccccn1,i,i,i,i,i,·,·,·,·
CCn1c(/C=C/c2ccc(O)c(O)c2)nc2ccccc2c1=O,i,i,i,-4.7*,i,i,i,i,i
O=C(CCNC(=O)c1ccccc1Cl)Nc1nc(-c2ccc(F)cc2)cs1,i,i,i,-5.5*,i,i,i,i,i
SMILES,RGS4 act,MrgX1 agonist,RGS4 inh,MrgX1 antag,MrgX1 allo act,MrgX1 antag conf,HEK293 Ca flux,HEK293 Ca counter,HEK293 Ca cntr2
O=S(=O)(NC1c2cccc3cccc(c23)C1Sc1ncccn1)c1ccc(Cl)cc1 (stereo unspecified),i,i,i,-4.7*,i,i,i,i,i
Cc1ccc(NC(=S)N(CCCN2CCOCC2)Cc2cccnc2)cc1C,i,i,i,i,i,·,·,·,·
Cn1cc(/C=C2\SC(=S)N(NC(=O)c3ccccc3Cl)C2=O)c2ccccc21,·,i,·,i,i,·,·,·,·
COc1ccccc1NS(=O)(=O)c1ccc(-c2cnc(C3CC3)o2)cc1,i,i,i,-5.2*,i,i,i,i,i
O=C(Nc1cccc(Cl)c1N1CCCC1)c1ccc([N+](=O)[O-])o1,i,i,i,i,i,·,·,·,·
C=CCc1c(C)nc2c(C(=O)O)cnn2c1C,i,i,i,-4.6*,i,i,i,i,i
CSc1nc(-c2ccco2)cc(C(F)(F)F)c1C#N,i,i,i,i,i,·,·,·,·
CN(C)c1ccc(/C=C(/NC(=O)c2ccccc2)C(=O)NCCCn2ccnc2)cc1,i,i,i,i,i,·,·,·,·
COc1cc(NC(=O)NCC2CCN(Cc3ccccc3F)CC2)cc(OC)c1,i,i,i,i,i,·,·,·,·
NC(=O)c1ccsc1NC(=O)CCS(=O)(=O)c1ccc(F)cc1,i,i,i,-5.9*,i,80%*,i,i,i
CCOC(=O)c1ccccc1NC(=O)c1cn(-c2ccc(C)c(C)c2)c(=O)c2ccccc12,i,i,i,i,i,·,·,·,·
CCc1ccc(N2CC(C(=O)Nc3cc(C)ccc3F)CC2=O)cc1 (stereo unspecified),i,i,i,-6.9*,i,i,i,i,i
CC(C)(C)C(=O)CSc1ncnc2sc3c(c12)CCC3,i,i,i,-9.7*,i,i,i,i,i
NC(=O)c1ccc(NC(=O)C2CCCO2)cc1 (stereo unspecified),i,i,i,-5.9*,i,i,i,i,i
COc1ccc(-c2nc3c(c4nnc(SC(C)C(=O)Nc5ccccc5)n24)COC(C)(C)C3)cc1 (stereo unspecified),i,i,i,-6.5*,i,i,i,i,i
c1ccc2c(c1)CC(N1CCCCC1)c1ccccc1S2 (stereo unspecified),i,i,i,i,i,·,·,·,·
